Source: ChEMBL document CHEMBL1123203, “Metal complexes of mitomycins” (1986)

How the values were obtained:
P388 [1] = assay: Activity against P-388 murine leukemia cells expressed as median survival time (MST treated/MST control) at a dose of 25.6 mg/kg per inj.; type: functional, Mus musculus
How it was run: (§1)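 P-388 leukemia in vivo: 10^6 ascites cells implanted ip into female CDF1 mice. Six mice per mitosane dose, 10 saline-injected controls, and a concurrent mitomycin C group of six mice per dose. Median survival time recorded; %T/C = MST treated/MST control × 100. 30-day survivors counted. Minimum effective dose set at %T/C 125.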

P388 [2] = assay: Activity against P-388 murine leukemia cells expressed as median survival time (MST treated/MST control) at a dose of 6.4 mg/kg per inj.; type: functional, Mus musculus; how it was run: as §1
P388 [3] = assay: Activity against P-388 murine leukemia cells at a dose of 4.8 mg/kg per inj.; type: functional, Mus musculus; how it was run: as §1
P388 [4] = assay: (§2) Activity against P-388 murine leukemia cells expressed as average weight change at a dose of 12.8 mg/kg per inj.; type: functional, Mus musculus
P388 [5] = assay: (§3) Activity against P-388 murine leukemia cells expressed as average weight change at a dose of 25.6 mg/kg per inj.; type: functional, Mus musculus
P388 [6] = assay: (§4) Activity against P-388 murine leukemia cells expressed as average weight change at a dose of 6.4 mg/kg per inj.; type: functional, Mus musculus
P388 [7] = assay: Activity against P-388 murine leukemia cells expressed as median survival time (MST treated/MST control) at a dose of 12.8 mg/kg per inj.; type: functional, Mus musculus; how it was run: as §1
P388 [8] = assay: as §2; type: functional, organism-based; details: Mus musculus
How it was run: (§5)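 P-388 leukemia in vivo: 10^6 ascites cells implanted ip in female CDF1 mice. Six mice per dose level; 10 saline-injected controls. A parallel group of six mice per dose received mitomycin C in the same experiment as a reference. Tested at Bristol-Myers.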

P388 [9] = assay: as §3; type: functional, organism-based; details: Mus musculus; how it was run: as §5
P388 [10] = assay: Activity against P-388 murine leukemia cells expressed as median survival time (MST treated/MST control) at a dose of 3.2 mg/kg per inj.; type: functional, Mus musculus; how it was run: as §1
P388 [11] = assay: Activity against P-388 murine leukemia celLS at a dose of 3.2 mg/kg per inj.; type: functional, Mus musculus; how it was run: as §1
P388 [12] = assay: Activity against P-388 murine leukemia cells expressed as average weight change at a dose of 1.6 mg/kg per inj.; type: functional, Mus musculus
P388 [13] = assay: (§6) Activity against P-388 murine leukemia cells expressed as average weight change at a dose of 3.2 mg/kg per inj.; type: functional, Mus musculus
P388 [14] = assay: Activity against P-388 murine leukemia cells expressed as median survival time (MST treated/MST control) at a dose of 1.6 mg/kg per inj.; type: functional, Mus musculus; how it was run: as §1
P388 [15] = assay: Activity against P-388 murine leukemia cells expressed as median survival time (MST treated/MST control) at a dose of 0.2 mg/kg per inj.; type: functional, Mus musculus; how it was run: as §1
P388 [16] = assay: Activity against P-388 murine leukemia cells expressed as median survival time (MST treated/MST control) at a dose of 0.4 mg/kg per inj.; type: functional, Mus musculus; how it was run: as §1
P388 [17] = assay: Activity against P-388 murine leukemia cells expressed as median survival time (MST treated/MST control) at a dose of 0.8 mg/kg per inj.; type: functional, Mus musculus; how it was run: as §1
P388 [18] = assay: Activity against P-388 murine leukemia cells at a dose of 3.2 mg/kg per inj.; type: functional, Mus musculus; how it was run: as §1
P388 [19] = assay: Activity against P-388 murine leukemia cells expressed as average weight change at a dose of 0.2 mg/kg per inj.; type: functional, Mus musculus
P388 [20] = assay: Activity against P-388 murine leukemia cells expressed as average weight change at a dose of 0.4 mg/kg per inj.; type: functional, Mus musculus
P388 [21] = assay: Activity against P-388 murine leukemia cells expressed as average weight change at a dose of 0.8 mg/kg per inj.; type: functional, Mus musculus
P388 [22] = assay: Activity against P-388 murine leukemia cells expressed as median survival time (MST treated/MST control) at a dose of 4.8 mg/kg per inj.; type: functional, Mus musculus; how it was run: as §1
P388 [23] = assay: as §6; type: functional, organism-based; details: Mus musculus; how it was run: as §5
P388 [24] = assay: as §4; type: functional, organism-based; details: Mus musculus; how it was run: as §5

Compound	MST (P388 [1])	MST (P388 [2])	Activity (P388 [4]) [g]	Activity (P388 [5]) [g]	Activity (P388 [6]) [g]	MST (P388 [7])	MST (P388 [7]; Mus musculus)	MST (P388 [10])	Activity (P388 [12]) [g]	Activity (P388 [13]) [g]	MST (P388 [14])	also measured
COC1c2c(COC(N)=O)c3c(n2CC1N)C(=O)C(C)=C(N)C3=O.Cl (stereo not given)	130	110	0.4	0.6	1.9	115						T/C (P388 [3]): >165%
3-[6-(1,1-copperdichloro-1H,2H,3H,4H-pyrido[1,2-c]pyrimidin-9-ium-2-yl)-8a-methoxy-5-methyl-4,7-dioxo-(8aR)-1,1a,2,4,7,8,8a,8b-octahydroazireno[3',2':3,4]pyrrolo[1,2-a]indol-8-yl]methyloxocarboxamide							122					av wt change (P388 [8]): 0.2 g; av wt change (P388 [9]): -1.4 g; MST (P388 [1]; Mus musculus): 128
CO[C@@]12[C@H](COC(N)=O)C3=C(C(=O)C(C)=C(NCCc4ccccn4)C3=O)N1C[C@@H]1N[C@@H]12.Cl.Cl.[Zn+2]	161	139	-0.4	-1.3	-0.6	156		133	0.8	0.1	122	T/C (P388 [11]): 194%
CO[C@@]12C(COC(N)=O)C3=C(C(=O)C(C)=C(NCCc4ccccn4)C3=O)N1CC1NC12 (stereo not given in full)	>375	213	-1.8	-2.7	-1.1	256		163	-0.4	-0.9	163	MST (P388 [15]): 125; MST (P388 [16]): 125; MST (P388 [17]): 138; T/C (P388 [18]): 319%; Activity (P388 [19]): -0.5 g; Activity (P388 [20]): -0.6 g; Activity (P388 [21]): -0.3 g
CO[C@@]12C(COC(N)=O)C3=C(C(=O)C(C)=C(NCCN4CCNCC4)C3=O)N1CC1NC12 (stereo not given in full)	138	113	1.2	-0.6	2.1	125						T/C (P388 [22]): 213%
Platinium II Complex N7-[2-(2-Pyridyl)ethyl]mitomycin C							110					MST (P388 [1]; Mus musculus): 125; T/C (P388 [22]; Mus musculus): 230%; Activity (P388 [4]; Mus musculus): 0.5 g; Activity (P388 [5]; Mus musculus): -0.2 g
COC1c2c(COC(=N)[O-])c3c(n2CC1N)C(=O)C(C)=C(N)C3=O.Cl.[Zn+] (stereo not given)	178	133	0.4	-0.7	0.7	144		139	0.5	2	122	T/C (P388 [18]): 194%
2-amino-9-(2-carbamoyloxomethyl)-1-methoxy-6-methyl-5,8-dioxo-2,3,5,8-tetrahydro-1H-pyrrolo[1,2-a]indol-7-yl(dichlorocopper)ammonium; Copper chloride							100					Activity (P388 [8]): 0.3 g; Activity (P388 [9]): -3.1 g; MST (P388 [10]; Mus musculus): 100; MST (P388 [2]; Mus musculus): 100; T/C (P388 [18]; Mus musculus): 100%; Activity (P388 [23]): 0.9 g; Activity (P388 [24]): 0.8 g
CO[C@@]12[C@H](COC(N)=O)C3=C(C(=O)C(C)=C(NCCN4CCNCC4)C3=O)N1C[C@@H]1N[C@@H]12.Cl.Cl.[Zn+2]	100		1.2	-0.6		90						T/C (P388 [22]): 213%
